The results in this text go back to ChEMBL document CHEMBL4007422 (J Med Chem, 2017).

Active and inactive are the calls of the source. The calls are words filed in the database; no cut-off is given here.

Sequence of 5-hydroxytryptamine receptor 2A (Homo sapiens) (P28223 whole entry): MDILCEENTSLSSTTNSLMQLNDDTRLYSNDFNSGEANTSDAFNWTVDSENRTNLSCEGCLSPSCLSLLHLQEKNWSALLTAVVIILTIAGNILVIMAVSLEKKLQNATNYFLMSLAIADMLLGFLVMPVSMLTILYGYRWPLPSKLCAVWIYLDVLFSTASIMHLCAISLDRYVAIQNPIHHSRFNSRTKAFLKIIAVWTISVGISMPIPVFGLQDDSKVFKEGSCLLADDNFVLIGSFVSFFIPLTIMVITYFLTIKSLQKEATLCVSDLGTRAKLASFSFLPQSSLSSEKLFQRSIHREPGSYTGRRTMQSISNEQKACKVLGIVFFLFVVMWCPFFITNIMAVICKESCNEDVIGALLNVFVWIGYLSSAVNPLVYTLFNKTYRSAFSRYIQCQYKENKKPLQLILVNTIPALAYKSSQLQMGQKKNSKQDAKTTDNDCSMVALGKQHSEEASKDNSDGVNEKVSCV

Test system in the first data set: not listed separately
The data set can be described thus: Apparent volume of distribution in Wistar rat at 10 mg/kg, iv by LC-MS/MS analysis. The data set is classed as ADME, organism-based. Conditions: in vivo, read-out: Vz.
For the molecule `COc1ccc2c(c1)c(CN1CCN(C)CC1)cn2S(=O)(=O)c1ccc(C(C)C)cc1.CS(=O)(=O)O.CS(=O)(=O)O`, the Vd stood at 5.3 L/kg.
On the same count and under the same terms, in the case of `CN1CCN(Cc2cn(S(=O)(=O)c3ccccc3)c3ccccc23)CC1.Cl.Cl` it was 1.2 L/kg.

For a further data set, the target named is Cytochrome P450 3A4 (Homo sapiens, UniProt P08684).
Sequence of Cytochrome P450 3A4 (P08684 whole entry): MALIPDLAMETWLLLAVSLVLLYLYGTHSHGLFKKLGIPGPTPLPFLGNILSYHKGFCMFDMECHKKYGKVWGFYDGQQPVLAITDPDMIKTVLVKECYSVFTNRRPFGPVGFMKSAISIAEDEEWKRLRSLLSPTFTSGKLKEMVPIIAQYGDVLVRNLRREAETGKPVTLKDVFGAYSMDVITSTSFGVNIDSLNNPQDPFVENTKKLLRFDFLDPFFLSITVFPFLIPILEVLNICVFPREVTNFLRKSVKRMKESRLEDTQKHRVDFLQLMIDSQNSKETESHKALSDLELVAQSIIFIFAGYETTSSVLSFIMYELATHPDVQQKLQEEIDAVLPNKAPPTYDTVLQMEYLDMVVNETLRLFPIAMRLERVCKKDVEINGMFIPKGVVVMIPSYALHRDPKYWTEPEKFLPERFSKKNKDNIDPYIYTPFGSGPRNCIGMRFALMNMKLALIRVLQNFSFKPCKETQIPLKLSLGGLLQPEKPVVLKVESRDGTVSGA
Conditions: not given
For orientation: IC50 means the midpoint of a concentration-inhibition curve. Consider `COc1ccc2c(c1)c(CN1CCN(C)CC1)cn2S(=O)(=O)c1ccc(C(C)C)cc1.CS(=O)(=O)O.CS(=O)(=O)O`, for which the IC50 was 1850 nM.
`CN1CCN(Cc2cn(S(=O)(=O)c3ccccc3)c3ccccc23)CC1.Cl.Cl` gave an IC50 of more than 10000 nM.

A further data set has as its target T1, 5-hydroxytryptamine receptor 1A (Homo sapiens) (UniProt P08908).
T1 sequence (whole entry): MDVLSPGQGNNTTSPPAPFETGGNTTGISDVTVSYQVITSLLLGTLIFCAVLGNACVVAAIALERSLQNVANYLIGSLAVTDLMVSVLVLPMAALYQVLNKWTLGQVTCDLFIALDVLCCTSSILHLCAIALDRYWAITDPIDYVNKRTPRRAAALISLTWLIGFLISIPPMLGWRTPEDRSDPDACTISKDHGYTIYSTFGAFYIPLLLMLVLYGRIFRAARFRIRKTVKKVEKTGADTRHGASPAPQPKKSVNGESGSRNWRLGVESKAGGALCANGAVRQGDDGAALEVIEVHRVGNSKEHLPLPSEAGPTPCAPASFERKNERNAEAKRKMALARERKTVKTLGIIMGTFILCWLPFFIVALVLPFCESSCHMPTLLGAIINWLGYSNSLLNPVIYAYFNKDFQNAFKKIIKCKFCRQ
The experiment in a line: Displacement of [3H]-8-OH-DPAT from recombinant human 5-HT1A receptor expressed in HEK293 EBNA cell membranes after 120 mins by microbeta scintillation counting analysis.
Conditions: not given
In the case of `COc1ccc2c(c1)c(CN1CCN(C)CC1)cn2S(=O)(=O)c1ccc(C(C)C)cc1.CS(=O)(=O)O.CS(=O)(=O)O`, the outcome was inactive.
In the case of `CN1CCN(Cc2cn(S(=O)(=O)c3ccccc3)c3ccccc23)CC1.Cl.Cl`, the result was inactive.

Test system in a further data set: not listed separately
The data set can be described thus: Oral bioavailability in Wistar rat at 10 mg/kg by LC-MS/MS analysis. Conditions: Wistar, in vivo. The data set is classed as ADME, organism-based.
As a reminder, the bioavailability is dose-corrected exposure relative to a reference, in per cent. A higher bioavailability goes with good availability. Take `COc1ccc2c(c1)c(CN1CCN(C)CC1)cn2S(=O)(=O)c1ccc(C(C)C)cc1.CS(=O)(=O)O.CS(=O)(=O)O`: the bioavailability came out at 4.9%.
`CN1CCN(Cc2cn(S(=O)(=O)c3ccccc3)c3ccccc23)CC1.Cl.Cl` returned a bioavailability of 21.4%.

The target of another data set is 5-hydroxytryptamine receptor 7 (Rattus norvegicus) (UniProt P32305). The data set can be described thus: Binding affinity to recombinant rat 5-HT7 receptor expressed in CHOK1 cells assessed as inhibition of 5-HT stimulated cAMP accumulation after 4 hrs by luciferase reporter gene assay. It is filed as cell-based.
Sequence of 5-hydroxytryptamine receptor 7 (Rattus norvegicus) (P32305 whole entry): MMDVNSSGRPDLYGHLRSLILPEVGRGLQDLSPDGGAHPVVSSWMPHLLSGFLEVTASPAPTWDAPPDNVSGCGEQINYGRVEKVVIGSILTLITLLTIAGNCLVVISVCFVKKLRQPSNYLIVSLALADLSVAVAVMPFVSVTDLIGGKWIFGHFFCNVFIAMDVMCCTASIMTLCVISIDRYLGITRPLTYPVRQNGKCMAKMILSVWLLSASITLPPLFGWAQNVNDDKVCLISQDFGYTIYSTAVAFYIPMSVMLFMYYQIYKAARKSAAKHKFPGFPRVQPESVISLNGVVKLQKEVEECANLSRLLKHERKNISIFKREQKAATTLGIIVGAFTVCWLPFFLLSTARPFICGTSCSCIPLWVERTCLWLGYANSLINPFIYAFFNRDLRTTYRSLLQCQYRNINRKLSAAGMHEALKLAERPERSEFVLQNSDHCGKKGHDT
Conditions: not given
Consider `COc1ccc2c(c1)c(CN1CCN(C)CC1)cn2S(=O)(=O)c1ccc(C(C)C)cc1.CS(=O)(=O)O.CS(=O)(=O)O`, for which the result was inactive.
For the molecule `CN1CCN(Cc2cn(S(=O)(=O)c3ccccc3)c3ccccc23)CC1.Cl.Cl`, the outcome was inactive.

Test system in another data set: not listed separately
The data set can be described thus: AUC (0 to t) in Wistar rat at 10 mg/kg, po by LC-MS/MS analysis. It is filed as ADME, organism-based. Conditions: Wistar, in vivo.
One may read the AUC(0-t) as the area under the concentration-time curve up to a stated or last time point. High values mean more exposure, low ones less exposure. `COc1ccc2c(c1)c(CN1CCN(C)CC1)cn2S(=O)(=O)c1ccc(C(C)C)cc1.CS(=O)(=O)O.CS(=O)(=O)O` displayed an AUC(0-t) of 151 ng·h/mL.
As for `CN1CCN(Cc2cn(S(=O)(=O)c3ccccc3)c3ccccc23)CC1.Cl.Cl`, the AUC(0-t) is 2220 ng·h/mL.

The target in a further data set is Cytochrome P450 2D6 (Homo sapiens, UniProt P10635). The experiment in a line: Inhibition of CYP2D6 in human liver microsomes in presence of NADPH by LC-MS/MS analysis.
Sequence of Cytochrome P450 2D6 (P10635 whole entry): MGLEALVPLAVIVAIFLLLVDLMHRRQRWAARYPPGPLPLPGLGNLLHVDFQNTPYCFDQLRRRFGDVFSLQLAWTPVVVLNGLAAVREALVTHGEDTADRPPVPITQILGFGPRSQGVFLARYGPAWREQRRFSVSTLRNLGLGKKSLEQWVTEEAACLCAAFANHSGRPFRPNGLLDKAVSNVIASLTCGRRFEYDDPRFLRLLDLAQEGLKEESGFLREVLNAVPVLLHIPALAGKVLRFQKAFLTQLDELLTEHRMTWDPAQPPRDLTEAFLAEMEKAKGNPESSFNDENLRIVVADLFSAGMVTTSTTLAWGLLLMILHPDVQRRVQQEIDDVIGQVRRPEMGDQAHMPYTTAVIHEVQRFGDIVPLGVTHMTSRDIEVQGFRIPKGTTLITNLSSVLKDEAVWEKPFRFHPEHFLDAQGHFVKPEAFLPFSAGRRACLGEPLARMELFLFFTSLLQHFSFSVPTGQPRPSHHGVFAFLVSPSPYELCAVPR
Conditions: not given
In general terms: Microsomes from liver hold many membrane-bound enzymes, among them those of drug oxidation.
As for `COc1ccc2c(c1)c(CN1CCN(C)CC1)cn2S(=O)(=O)c1ccc(C(C)C)cc1.CS(=O)(=O)O.CS(=O)(=O)O`, the IC50 turned out to be 33.5 µM.
On the same count and under the same terms, as for `CN1CCN(Cc2cn(S(=O)(=O)c3ccccc3)c3ccccc23)CC1.Cl.Cl`, the figure is more than 10 µM.

For the next data set, the system named is Rattus norvegicus. The experiment in a line: Reversal of time-induced amnesia in Wistar rat at 10 mg/kg, po administered 60 mins prior to testing measured for 3 mins by object recognition test.
Conditions: not given
It is filed as functional, organism-based. In short, it runs like this:
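Time-induced object recognition task in rats. Oral dosing at 1, 3 and 10 mg/kg given 60 min before the test; vehicle water for injection 1 mL/kg p.o.; n = 7−12/group. Exploration of novel versus familiar object compared by paired t-test.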
Regarding `CN1CCN(Cc2cn(S(=O)(=O)c3ccccc3)c3ccccc23)CC1.Cl.Cl`, the result was Active.

Test system in another data set: not listed separately
The data set can be described thus: Clearance in Wistar rat at 10 mg/kg, iv by LC-MS/MS analysis. The data set is classed as ADME, organism-based. Conditions: in vivo.
The clearance is the rate of elimination divided by the concentration. Read a high clearance as efficient removal. `COc1ccc2c(c1)c(CN1CCN(C)CC1)cn2S(=O)(=O)c1ccc(C(C)C)cc1.CS(=O)(=O)O.CS(=O)(=O)O`: the clearance is 54 mL/min/kg.
In turn, `CN1CCN(Cc2cn(S(=O)(=O)c3ccccc3)c3ccccc23)CC1.Cl.Cl` came in with a clearance of 14.9 mL/min/kg.

Test system in the next data set: not listed separately
The data set can be described thus: Ratio of drug uptake in Wistar rat brain to plasma at 10 mg/kg, po by LC-MS/MS analysis. It is filed as ADME, organism-based. As to conditions: read-out: BPR.
Take `CN1CCN(Cc2cn(S(=O)(=O)c3ccccc3)c3ccccc23)CC1.Cl.Cl`: the Kp was 0.82.

The next data set has as its target 5-hydroxytryptamine receptor 2A (Homo sapiens) (UniProt P28223). The data set can be described thus: Displacement of [3H]-Ketanserine from recombinant human 5-HT2A receptor expressed in CHOK1 cell membranes after 60 mins by microbeta scintillation counting analysis.
Conditions: not given
As to `COc1ccc2c(c1)c(CN1CCN(C)CC1)cn2S(=O)(=O)c1ccc(C(C)C)cc1.CS(=O)(=O)O.CS(=O)(=O)O`, the outcome was Active.
Still for that read-out and setting: in the case of `CN1CCN(Cc2cn(S(=O)(=O)c3ccccc3)c3ccccc23)CC1.Cl.Cl` it was “Active”.

Test system in a further data set: not listed separately
The data set can be described thus: Half life in Wistar rat at 10 mg/kg, iv by LC-MS/MS analysis. The data set is classed as ADME, organism-based. As to conditions: in vivo.
As usually defined, the half-life is the time in which the quantity being followed falls by half. Low readings indicate fast loss, high ones slow loss. `COc1ccc2c(c1)c(CN1CCN(C)CC1)cn2S(=O)(=O)c1ccc(C(C)C)cc1.CS(=O)(=O)O.CS(=O)(=O)O`: the half-life was 67.2 min.
The molecule `CN1CCN(Cc2cn(S(=O)(=O)c3ccccc3)c3ccccc23)CC1.Cl.Cl` gave a half-life of 53.4 min.

Test system in the next data set: not listed separately
The experiment in a line: Cmax in Wistar rat at 10 mg/kg, po by LC-MS/MS analysis. The arrangement: dose 10 mg/kg, route oral. It is filed as ADME, organism-based. Conditions: in vivo.
One may read the Cmax as the highest concentration seen after dosing. In the case of `COc1ccc2c(c1)c(CN1CCN(C)CC1)cn2S(=O)(=O)c1ccc(C(C)C)cc1.CS(=O)(=O)O.CS(=O)(=O)O`, the highest level (Cmax) was 56.4 ng/mL.
In turn, `CN1CCN(Cc2cn(S(=O)(=O)c3ccccc3)c3ccccc23)CC1.Cl.Cl` returned a Cmax of 1220 ng/mL.

The target in a further data set is 5-hydroxytryptamine receptor 4 (Homo sapiens) (UniProt Q13639). The experiment in a line: Displacement of [3H]-GR113808 from recombinant human 5-HT4B receptor expressed in Chem1 cell membranes after 120 mins by microbeta scintillation counting analysis.
Sequence of 5-hydroxytryptamine receptor 4 (Homo sapiens) (Q13639 whole entry): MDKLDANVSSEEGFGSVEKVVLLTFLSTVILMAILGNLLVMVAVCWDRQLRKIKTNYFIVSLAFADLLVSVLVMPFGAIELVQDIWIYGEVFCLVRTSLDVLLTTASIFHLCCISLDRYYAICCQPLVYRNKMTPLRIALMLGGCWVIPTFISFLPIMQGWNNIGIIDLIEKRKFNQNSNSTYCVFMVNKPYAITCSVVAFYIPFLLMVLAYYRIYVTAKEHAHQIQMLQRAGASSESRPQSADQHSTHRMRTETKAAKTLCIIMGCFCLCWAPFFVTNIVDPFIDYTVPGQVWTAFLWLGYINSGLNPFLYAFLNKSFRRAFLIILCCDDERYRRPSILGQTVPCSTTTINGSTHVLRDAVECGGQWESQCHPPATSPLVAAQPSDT
Conditions: not given
For orientation: Loss of bound radioactivity is the signal in a displacement assay; it reports binding, not function.
On to `COc1ccc2c(c1)c(CN1CCN(C)CC1)cn2S(=O)(=O)c1ccc(C(C)C)cc1.CS(=O)(=O)O.CS(=O)(=O)O`, for which the result was inactive.
With `CN1CCN(Cc2cn(S(=O)(=O)c3ccccc3)c3ccccc23)CC1.Cl.Cl`, the outcome was inactive.

The target in another data set is T2, 5-hydroxytryptamine receptor 2C (Homo sapiens) (UniProt P28335).
T2 sequence (whole entry): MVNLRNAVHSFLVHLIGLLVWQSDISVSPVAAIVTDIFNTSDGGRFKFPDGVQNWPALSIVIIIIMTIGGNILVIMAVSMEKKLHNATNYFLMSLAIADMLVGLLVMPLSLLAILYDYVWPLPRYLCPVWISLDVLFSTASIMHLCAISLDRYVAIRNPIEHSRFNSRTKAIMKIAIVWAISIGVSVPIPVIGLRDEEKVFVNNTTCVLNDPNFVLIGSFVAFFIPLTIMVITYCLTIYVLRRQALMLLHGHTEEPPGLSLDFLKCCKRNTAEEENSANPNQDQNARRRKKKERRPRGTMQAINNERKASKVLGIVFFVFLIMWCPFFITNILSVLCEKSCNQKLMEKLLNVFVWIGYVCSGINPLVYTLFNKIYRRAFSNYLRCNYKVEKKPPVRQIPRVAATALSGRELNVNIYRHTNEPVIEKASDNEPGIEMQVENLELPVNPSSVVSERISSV
The data set can be described thus: Displacement of [3H]-Mesulergine from recombinant human 5-HT2C receptor expressed in HEK293 cell membranes after 180 mins by microbeta scintillation counting analysis.
Conditions: not given
On to `COc1ccc2c(c1)c(CN1CCN(C)CC1)cn2S(=O)(=O)c1ccc(C(C)C)cc1.CS(=O)(=O)O.CS(=O)(=O)O`, for which the outcome was inactive.
The same measure, in the same setting: as for `CN1CCN(Cc2cn(S(=O)(=O)c3ccccc3)c3ccccc23)CC1.Cl.Cl`, the entry is “inactive”.
